Sampled rows, rich in hits. Any-hit rate of the full collection: about 2.6%.
HSF-1 act = increases HSF-1 driven luciferase reporter signal | activation, % at 9 µM | 300,000 compounds, 1.7% hits | NIH3T3-HGL HSF-1 luciferase reporter, MG132, 8 h; 100% = twice DMSO control signal;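 active = mean replicate activation of at least 50% with a set share of replicates each reaching 50%; inconclusive = only one of those two conditions met; inactive = mean below 50% and too few replicates reaching it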
Mdm2 ligase inh = blocks human Mdm2 ubiquitin ligase activity | Q00987 | cell-based MDM2 ubiquitination luciferase reporter, 2 h; 0 = plate control, 100 = twice control, blank-subtracted | signal enhancement, % at 5 µM | 210,000 compounds, 0.11% hits;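 active = signal enhancement of 30% or more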;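 also: luminescence tracks abundance of the self-degrading MDM2-luciferase fusion protein; higher signal means inhibition of MDM2 E3 ligase activity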
Target sequence (Q00987 whole entry, looked up, the tested form may be a part): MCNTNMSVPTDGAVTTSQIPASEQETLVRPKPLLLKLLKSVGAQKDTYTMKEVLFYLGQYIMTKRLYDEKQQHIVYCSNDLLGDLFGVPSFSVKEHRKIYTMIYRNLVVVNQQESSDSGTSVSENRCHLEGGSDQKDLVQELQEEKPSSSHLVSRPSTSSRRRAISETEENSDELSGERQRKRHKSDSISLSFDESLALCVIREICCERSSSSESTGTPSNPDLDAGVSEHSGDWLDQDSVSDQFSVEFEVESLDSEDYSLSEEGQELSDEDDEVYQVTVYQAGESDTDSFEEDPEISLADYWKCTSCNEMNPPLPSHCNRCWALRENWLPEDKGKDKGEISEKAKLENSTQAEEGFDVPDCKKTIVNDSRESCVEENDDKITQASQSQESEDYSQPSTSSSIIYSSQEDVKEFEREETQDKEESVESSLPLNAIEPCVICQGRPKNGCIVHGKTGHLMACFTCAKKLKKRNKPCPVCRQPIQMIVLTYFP
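test system = mammalian cells stably expressing self-ubiquitinating, self-degrading MDM2 E3–luciferase fusion | quantity = 2000 cells/well | incubation = cell settling 4 h, compound treatment 2 h, both 37 °C | signal = luminescence with SteadyLite reagent, 15 min at room temperature | evaluation = % enhancement relative to plate controls after blank subtraction | benchmarks = plate controls and plate blanks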
HSF1 inh = HSF1 inhibition. NIH3T3-HGL HSE-luciferase, MG132-induced, luminescence 8 h; hits give low values. activity change, negative = inhibition, % at 7.5 µM (by protocol). 300,000 compounds, 0.77% hits. AID 2098;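 active = more than half of replicate wells show activity change below -50%, luminescence cut by over half; inconclusive = some wells, but at most half, below -50%; inactive = no replicate well below -50%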;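 also: luciferase reports HSF-1 transcriptional activity via heat shock element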
HSV replic up = HSV replication enhancement; 220,000 compounds, 0.005% hits; maximum fold increase; HSV replication augmentation in cells, fold increase; in the data active = maximum fold increase above about 1.5; inconclusive = no clear call, values can overlap the other calls; tested in PC3 cells
Rad51 HR inh = Rad51 (human) homologous recombination inhibition | AID 1385 | 200,000 compounds, 0.085% hits | inhibition, % at 10 µM | hRad51 DNA strand exchange, fluorescence dequenching;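 active = inhibition above 40% at the single screening dose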
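Material: human Rad51–ssDNA filaments; Probe or stimulus: labelled 47-mer dsDNA for strand exchange; Doses: single 10 µM dose; Incubation: 37 °C 15-min filament assembly, 30-min compound preincubation, 15-min exchange; Technique: FRET fluorescence dequenching, excitation 485 nm, emission 520 nm; Measure: Fluorescence-based percent inhibition, control- and blank-normalised; Benchmarks: plate control and blank wells.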
Hsp70 act = transcriptional activators of Hsp70; activation, % at 10 µM; 200,000 compounds, 0.04% hits; AID 1203; HeLa Hsp70 promoter luciferase reporter, luminescence; scaled: vehicle 0, proteasome-inhibitor control 100%;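 active = activation above the mean across all tested compounds plus 3 SD, cutoff set per campaign, cut at about 5.5% in these data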
Numbers stand for hits; 0 = inactive; ? = inconclusive; - = no result shown.

SMILES | HSF-1 act | Mdm2 ligase inh | HSF1 inh | HSV replic up | Rad51 HR inh | Hsp70 act
CCCC1=Nc2cc(C(=O)N3CCN(c4ccccn4)CC3)ccc2Sc2ccc(C)cc21 | 0 | - | 0 | - | - | -
c1ccc(CN(CC2=NCCN2)c2ccccc2)cc1 | 0 | - | 0 | 0 | 0 | 0
Cc1ccc(C(=O)N2CCN(c3ncccn3)CC2)cc1S(=O)(=O)N1CCCCC1 | 0 | 0 | 0 | 0 | 0 | 0
Cc1csc(SC(C)c2nc3scc(-c4ccccc4)c3c(=O)[nH]2)n1 (configuration not stated) | 0 | - | 0 | 0 | 40 | -
c1coc(CNc2nc3ccccc3s2)c1 | 80 | - | 0 | - | - | -
COc1ccc(N2CCN(C(c3cccs3)C(C)NS(=O)(=O)c3ccccc3)CC2)cc1 (configuration not stated) | 82 | 0 | 0 | - | - | 0
NC(=O)c1ccccc1NC(=O)Nc1cccc(Cl)c1Cl | 77 | 0 | 0 | 0 | 0 | 0
CC1CCN(c2ccc(C=O)o2)CC1 | 58 | 0 | 0 | 0 | 0 | 0
CCS(=O)(=O)C(=C1NCCO1)S(=O)(=O)CC | 51.7 | 0 | 0 | 0 | 0 | 0
Cc1nnc(SCC(=O)Nc2cccc(S(=O)(=O)NC3=NCCCCC3)c2)n1Cc1ccccc1 | 0 | 0 | 0 | 0 | 0 | 0
CCOC(=O)N/N=C/c1c(C)nn(-c2cccc(C(F)(F)F)c2)c1Cl | 0 | 0 | 0 | 0 | 0 | 0
CCC1=CC(c2ccccc2)n2ncnc2N1 (configuration not stated) | 0 | - | -84.4 | 0 | 0 | -
COc1ccc(N=Nc2ccc3ccccc3c2)c(O)c1 | 0 | - | 0 | - | - | -
O=C(Oc1ccc(-c2csnn2)cc1)C1CC1 | 0 | 0 | 0 | 0 | 0 | -
COc1ccccc1-c1cc(C(F)(F)F)nc(S(=O)(=O)CCCC(=O)Nc2cccnc2Cl)n1 | - | 43.0 | - | 0 | 0 | 0
CCOC(=O)C(=Cc1ccc(-n2cncn2)cc1)C(=O)OCC | 126.9 | 0 | 0 | 0 | 0 | 0
COCCN(C(=O)COC(=O)c1cnc(C)cn1)c1c(N)n(Cc2ccccc2)c(=O)[nH]c1=O | 0 | - | 0 | - | - | -
Cc1ccc(Nc2nnc(SCC(=O)Nc3ccc(S(=O)(=O)N4CCOCC4)cc3)s2)cc1 | 71.9 | 0 | 0 | 0 | 0 | 0
Cc1cc(C2C(C#N)=C(N)OC3=C2C(=O)CCC3)c(C)s1 (configuration not stated) | 0 | 0 | 0 | 0 | 0 | 0
COc1ccc(NC(=O)c2nc(S(=O)(=O)Cc3cccc(C)c3)ncc2Cl)c(OC)c1 | 204.4 | - | 0 | - | - | -
COc1ccc(CC(=O)Nc2ccc(/C(C)=N\NC(=O)c3ccc(Br)o3)cc2)cc1 | 0 | - | 0 | - | - | -
CCC(C)Sc1cc(C)c(C#N)c2nc3ccccc3n12 (configuration not stated) | 0 | 0 | 0 | 0 | 0 | 0
Cc1ccc(CN2CCN(Cc3ccccc3C(F)(F)F)CC2)cc1 | 0 | 0 | 0 | 0 | 0 | 0
Cc1ccsc1/C=C1\SC(N)=NC1=O | 0 | 0 | 0 | - | - | 0
O=C(Nc1ccc2c(c1)OCO2)c1ccc(Cl)cc1Cl | 52.5 | - | 0 | - | - | -
SMILES | HSF-1 act | Mdm2 ligase inh | HSF1 inh | HSV replic up | Rad51 HR inh | Hsp70 act
O=C(CSCc1ccc(Br)cc1)N1CCCC1 | 57.2 | 0 | 0 | 0 | 0 | 0
Cc1nnc(NCc2ccco2)s1 | 0 | 0 | 0 | 0 | 0 | 0
O=C(CC1Sc2ccccc2NC1=O)c1ccc(Br)cc1 (configuration not stated) | 70.5 | 0 | 0 | 0 | 0 | 0
COC(=O)c1cc2n(n1)CCN(Cc1ccc(F)cc1)C2=O | 0 | 0 | 0 | 0 | 45.6 | 0
Cc1ccc(-n2ncc3c(=O)n(CC(=O)N(C)C)cnc32)cc1C | 0 | - | 0 | - | - | -
CC(CCc1ccccc1)NC(=O)CNC(=O)c1ccccc1Br (configuration not stated) | 0 | - | 0 | - | - | -
CCOC(=O)c1nc(S(C)(=O)=O)ncc1Cl | - | 0 | - | 0 | 0 | 0
CCOC(=O)c1c(C)nc2c(C)cccn12 | 0 | 0 | -89 | 0 | 0 | 0
Nc1nnnn1CC(=O)N/N=C/c1ccccn1 | 98 | 0 | 0 | 0 | 0 | -

Compound activity deposited in PubChem BioAssay by several laboratories.
